The list is not random: actives were taken first. Their share in the collection is about 4.5%.
CHOP inhibitor = inhibitors of CHOP induction in ER stress response. CHO-K1 CHOP-promoter luciferase, tunicamycin-induced, 15-18 h. inhibition, % at 10 µM. actives 3.8% (n = 220,000);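 active = compounds that reduced the stress-induced luciferase reporter signal by more than about 70% of percent inhibition, limit read from the data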;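 note: 0% = tunicamycin plus vehicle and 100% = wells without tunicamycin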
UPR CHOP act = apoptotic UPR (CHOP) activation | activation, % at 10 µM | actives 0.34% (n = 330,000) | CHO-CHOP luciferase reporter, luminescence; percent of tunicamycin response over DMSO baseline;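 active = at 10 µM dose, activation of 40% or more, normalized to positive control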;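 note: 100% = tunicamycin at 10 µg/mL and 0% = DMSO alone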
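Assay system: CHO-CHOP cells, stable luciferase reporter of PERK-eIF2a-CHOP signalling / Buffer or medium: F12 plus 10% serum / Compound dosing: one dose, 10 µM in 0.5% DMSO / Times: 6 h compound treatment, 37 °C / Technique: luciferase luminescence / Read-out: % reporter activation, DMSO baseline versus tunicamycin full activation / Benchmarks: tunicamycin and DMSO controls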
M18AAP inhibitor = PfM18AAP enzyme inhibition | actives 1.2% (n = 290,000) | recombinant PfM18AAP, H-Glu-NHMec fluorogenic cleavage | inhibition, % at 7.35 µM;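 active = inhibition above the campaign mean inhibition over all tested compounds plus 3 SD, cut at about 28% in these data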;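 note: 0% = plate median of test compound wells and 100% = 2 mM ZnCl2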
NS3 helicase inh = blocks Hepatitis C virus NS3 helicase unwinding; inhibition, % at 10.9 µM; NS3 helicase DNA unwinding, Cy5 molecular beacon fluorescence; actives 0.56% (n = 290,000);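 active = inhibition above the mean of all tested compounds plus 3 SD, set per campaign, cut at about 35% in these data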;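 note: 0% = DMSO wells and 100% = thioflavine S control wells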
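assay system = NS3 helicase fragment of HCV | buffer or medium = MOPS pH 6.5, MgCl2, DTT, Tween20, BSA | timing = 60 min unwinding reaction at 25 °C after ATP addition | signal = Cy5 beacon fluorescence read at start and 1 h | read-out basis = % inhibition of unwinding | control set = low DMSO, high thioflavine S at 110 µM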
p97 inhibitor = inhibitors of human p97 ATPase | actives 0.42% (n = 220,000) | inhibition, % at 8 µM | recombinant p97 ATPase, Kinase-Glo ATP luminescence, 3 h | P55072; in the data active = inhibition above about 15%;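 note: 0% = DMSO vehicle and 100% = wells lacking enzyme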
Target sequence (P55072 whole entry, looked up): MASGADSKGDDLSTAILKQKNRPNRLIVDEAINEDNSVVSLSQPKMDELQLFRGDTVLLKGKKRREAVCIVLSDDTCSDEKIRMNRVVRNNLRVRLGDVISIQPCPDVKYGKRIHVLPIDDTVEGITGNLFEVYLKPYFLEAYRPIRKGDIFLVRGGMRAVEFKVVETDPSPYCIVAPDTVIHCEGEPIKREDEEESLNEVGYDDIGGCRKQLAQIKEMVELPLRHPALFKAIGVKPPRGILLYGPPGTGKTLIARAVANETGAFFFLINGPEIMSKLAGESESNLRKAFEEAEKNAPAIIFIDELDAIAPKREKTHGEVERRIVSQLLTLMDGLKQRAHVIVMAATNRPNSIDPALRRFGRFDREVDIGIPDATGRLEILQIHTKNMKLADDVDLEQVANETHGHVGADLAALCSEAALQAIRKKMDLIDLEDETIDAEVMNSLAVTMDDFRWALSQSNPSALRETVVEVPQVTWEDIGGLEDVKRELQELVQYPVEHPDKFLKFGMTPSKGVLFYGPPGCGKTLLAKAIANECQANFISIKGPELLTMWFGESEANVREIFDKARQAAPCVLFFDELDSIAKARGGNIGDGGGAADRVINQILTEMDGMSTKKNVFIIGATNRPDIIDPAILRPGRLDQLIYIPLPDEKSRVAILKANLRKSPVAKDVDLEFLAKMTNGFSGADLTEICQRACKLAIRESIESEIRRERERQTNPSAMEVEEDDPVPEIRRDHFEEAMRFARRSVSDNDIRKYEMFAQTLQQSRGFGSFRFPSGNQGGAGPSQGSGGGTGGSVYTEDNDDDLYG
XBP1 UPR activ = adaptive UPR (XBP1) activation; CHO-XBP1 luciferase reporter, IRE1-XBP1 UPR activation, luminescence; percent of tunicamycin response, DMSO as zero; activation, % at 20 µM; actives 0.33% (n = 330,000); AID 463104;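 active = versus positive control, 20 µM dose yields 30% or more activation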;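 note: 100% = tunicamycin at 10 µg/mL and 0% = DMSO only wells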
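Material: CHO-XBP1 cells stably carrying IRE1-XBP1-driven luciferase reporter / Amount: 1000 cells per well / Compound: 20 µM, 1% DMSO / Times: 6 h treatment, 37 °C / Detection: luciferase luminescence / Measure: % activation of reporter signal versus tunicamycin and DMSO controls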
Starred values were filed as active, the others as inactive; x = not tested or not shown.

SMILES | CHOP inhibitor | UPR CHOP act | M18AAP inhibitor | NS3 helicase inh | p97 inhibitor | XBP1 UPR activ
CC1=NN(C2=NS(=O)(=O)c3ccccc32)C(C)(O)C1 (stereo unspecified) | x | 1.3 | 31.0* | 27.4 | x | -3.2
CCOC(=O)C1=C(C)N=C2SC(C)C(=O)N2C1c1cccc(F)c1 (stereo unspecified) | 46.7 | -2.2 | 2.9 | 3.0 | 2.5 | -2.4
CCCCCCOc1ccc(N2C(=O)CC(S/C(N)=N/N=C(\C)c3cccs3)C2=O)cc1 (stereo unspecified) | 87.8* | -1.0 | -8.6 | 5.7 | -1.1 | -0.5
COc1ccc(-c2cn[nH]c2-c2ccc(OC)cc2O)cc1 | x | -1.3 | 3.9 | -3.2 | x | -2.7
Cc1ccc(C(C(=O)NCc2ccco2)N(C(=O)CNC(=O)c2cccs2)c2ccc(C)cc2)cc1 (stereo unspecified) | 24.4 | -1.6 | -15.4 | -6.8 | 1.5 | -3.3
CCOC(=O)c1c(NC(=S)Nc2ccc(Cl)cc2)sc(C)c1C | 55.0 | x | 0.3 | 7.4 | 3.6 | x
O=C(COC(=O)c1nn(CCO)c(=O)c2ccccc12)Nc1ccc(Cl)c(Cl)c1 | x | 1.0 | x | x | x | 0.4
O=C1C2C3C=CC(CNS(=O)(=O)c4ccccc4)(O3)C2C(=O)N1c1ccc(Cl)cc1 (stereo unspecified) | 35.1 | 1.8 | -6.2 | -4.1 | 2.3 | -3.6
CCc1ccc(NC(=O)c2cnc(N3CCN(c4ccccn4)CC3)c3ccccc23)cc1 | 74.9* | 9.5 | -10.6 | 2.9 | 2.4 | -2.2
O=C(CCS(=O)(=O)c1ccc(Br)cc1)NC1CCCCCC1 | x | 0.2 | 6.9 | 22.9 | x | -6.8
CC(C)N(C(=O)Cn1c(=O)oc2ccccc21)c1ccccc1 | x | 4.0 | -1.1 | -0.2 | x | -2.4
Oc1ccc(Cl)cc1CNc1cccc2cccnc12 | x | 3.1 | 31.5* | -1.5 | x | 8.1
CCOC(=O)c1sc2nccc(N(C)C)c2c1N=CNOCc1ccccc1 | 75.1* | -0.2 | -6.2 | -5.3 | -0.3 | 2.8
Cc1cccc(NC(=S)NNc2cccc(Cl)c2)c1 | x | 2.9 | 24.5 | -5.5 | x | 1.7
CC(C)Cn1c(-c2ccc(Br)cc2)c[nH]c1=S | 35.0 | 1.4 | -3.9 | 16.7 | -3.8 | -1.8
Cc1ccc2c(c1)N(CC(=O)NCC1CCCO1)C(=O)C(C(C)C)O2 (stereo unspecified) | x | 1.1 | 1.6 | -4.6 | x | -0.5
O=C(c1cccs1)N1N=C(c2ccccc2)CC1c1ccccc1 (stereo unspecified) | 77.9* | -0.6 | -8.5 | -12.7 | -1.1 | 3.2
O=C(NCc1ccccn1)C(=O)Nc1nc(C23CC4CC(CC(C4)C2)C3)cs1 | 70.5* | 0.6 | 1.5 | 3.9 | -1.8 | 7.7
O=C(CNS(=O)(=O)c1ccccc1)NCC(=O)N1CCCCC1 | x | 2.0 | -1.2 | 12.2 | x | -4.9
CC(=Nc1cccc(C)c1)c1sc2ccccc2c1O | 77.4* | 2.5 | 1.2 | 7.1 | -0.3 | 0.7
CCc1c(C)sc(NC(=O)c2cc(-c3ccc(OC)c(OC)c3)on2)c1C#N | 83.3* | -2.1 | -2.0 | 2.9 | 3.8 | -1.6
Cc1ccc(CN=c2c([N+](=O)[O-])nn(-c3cccc(C)c3)n2O)cc1 | 12.6 | 3.1 | -3.6 | 0.6 | 2.8 | 0.2
CCC1(C(=O)c2ccc(Cl)cc2)C2c3ccccc3OC(=O)C21C(=O)Nc1ccccc1 (stereo unspecified) | 78.3* | 0.6 | 0.9 | 32.7 | 0.3 | -2.9
Cc1ccc(S(=O)(=O)Oc2ccc3c(c2)O/C(=C\c2cccnc2)C3=O)cc1 | 78.4* | -0.2 | 3.0 | 12.5 | 6.7 | -2.1
CC(C)C(=O)N=c1sc2cc(F)cc(F)c2n1C | 85.2* | -1.0 | -6.0 | 0.0 | -5.2 | 2.9
SMILES | CHOP inhibitor | UPR CHOP act | M18AAP inhibitor | NS3 helicase inh | p97 inhibitor | XBP1 UPR activ
COC(=O)C1=C(C)N=c2s/c(=C/c3ccoc3)c(=O)n2C1c1ccccc1 (stereo unspecified) | 31.9 | 0.8 | 5.5 | 13.2 | 0.6 | -1.2
COc1ccc(C(=O)Nc2ccc(Oc3nc(C)nc4sc(-c5ccccc5)cc34)cc2)cc1OC | 80.9* | 6.3 | 0.5 | -1.1 | 4.7 | 3.7
Cn1c(N)c(C(=O)CSc2nnc(Cc3cccs3)n2C2CC2)c(=O)n(C)c1=O | x | 0.9 | x | x | x | -4.2
COc1ccc(Nc2oc(-c3ccc(OC)cc3)nc2C#N)cc1 | -11.8 | 8.7 | 2.0 | -30.6 | 5.8 | 8.9
Clc1nnc(N/N=C/c2ccccc2)c2ccccc12 | 75.3* | 1.4 | 16.8 | 3.9 | 0.5 | 2.4
Cc1sc(NC(=O)c2ccco2)c(C(c2cccnc2)N2CCN(CCO)CC2)c1C (stereo unspecified) | 36.3 | 1.7 | 0.6 | 7.6 | 2.8 | 1.2
CCOc1ccc(Br)cc1S(=O)(=O)Nc1cccnc1 | x | 2.7 | 3.5 | -6.6 | x | 2.0
Cc1cccc(C(=O)Nc2cccc(C(=O)N/N=C/c3ccncc3)c2)c1 | 32.6 | 1.4 | -4.3 | -1.6 | 5.1 | -0.3
N/C(=N\c1nc2ccccc2o1)NC(=O)c1ccccc1 | 85.1* | 4.9 | -0.9 | 3.3 | -3.3 | 0.1
Cc1cc(NC(=O)c2cccc(S(=O)(=O)N3CCCCCC3)c2)n(-c2ccccn2)n1 | -26.9 | 2.7 | -13.6 | -3.9 | 0.7 | 0.5
Cc1cc(O)c(C(C)C)cc1C1(c2cc(C(C)C)c(O)cc2C)OC(=O)c2ccccc21 | 106.3* | 22.7 | -1.6 | -4.5 | 7.5 | -7.2
CNC(=O)[C@H]1O[C@@H](n2cnc3c(NCc4ccc(N)cc4)ncnc32)C(O)[C@H]1O (stereo partly specified) | -27.9 | x | x | x | x | x
Cc1ccc(S(=O)(=O)N2CCN(Cc3cc(C(C)(C)C)ccc3O)CC2)cc1 | x | 1.7 | 1.8 | -6.3 | x | -6.3
Cc1c(S(=O)(=O)NC2CCCCCC2)c(=O)n(C)c(=O)n1C | x | -0.6 | x | x | x | 4.1
Fc1cccc(CN2CCN(Cc3nc(CCc4ccccc4)no3)CC2)c1 | 18.5 | 0.6 | 2.9 | 3.7 | -3.7 | 2.0
O=C(COc1ccc(Br)cc1)NCC1COc2ccccc2O1 (stereo unspecified) | x | -1.3 | x | x | x | -2.0
CCOc1cc(-c2nc(-c3ccc(C)nc3OC)no2)cc(OCC)c1OCC | 77.2* | x | -0.6 | 1.2 | 0.1 | x
O=c1c2ccccc2nc(/C=C/c2cc(Br)ccc2O)n1CCCO | x | -0.5 | 7.4 | 5.0 | x | -5.2
Cc1ccccc1NC(=O)CCC(=O)N/N=C/c1ccc(F)cc1 | 6.6 | -0.6 | 0.1 | -8.2 | 3.7 | -1.6
CCC(=O)Nc1ccc(C(=O)OCc2ccc(Cl)c(Cl)c2)cc1 | 89.2* | -2.2 | 4.1 | 2.7 | -0.2 | -4.5
O=C(Nc1ccc(OCC(F)(F)C(F)F)c(C(F)(F)F)c1)c1ccccc1O | 108.5* | 15.9 | -0.8 | -8.4 | 5.0 | 5.5
Cc1cc(C)nc(-n2nc(C)c(Br)c2Nc2ccc(Br)cc2)n1 | 77.0* | 0.3 | 2.9 | 23.1 | -5.1 | 0.1
Fc1ccccc1NC(=S)NNc1ncc(C(F)(F)F)cc1Cl | 5.7 | -2.9 | 28.1* | 5.2 | 2.5 | -1.1
C=CCSc1nc(C)c2cc(C)cc(C)c2n1 | 95.9* | 1.1 | -2.7 | 3.2 | 3.0 | 1.3
CC(=O)c1ccc(N2CCN(C(=O)CCC(=O)c3cccs3)CC2)cc1 | 13.8 | -1.6 | 3.2 | 0.8 | 0.7 | 1.1
CC1CCN(c2ccc(/C=N/n3nnnc3N)cc2[N+](=O)[O-])CC1 | 47.5 | -0.6 | -10.3 | -6.8 | 2.9 | 7.3
Cc1ccc(OCc2nnc(SCC(=O)CC(=O)Nc3ccccc3)o2)cc1 | 72.7* | -2.3 | 18.4 | 20.0 | 0.8 | -2.7

High-throughput results: PubChem BioAssay, several laboratories
